High-throughput results as filed in PubChem.
In the library only some 2.7% were active in any assay of this set; here they are far more common.
AF4-AF9 inh: inhibitors of AF4 peptide binding to AF9, primary screen, biochemical, AlphaScreen, biotin-AF4 peptide, FLAG-AF9, single point; Protein AF-9 (Homo sapiens), P42568; inhibition, % at 10 µM; actives 0.47% (n = 350,000); AID 651704, 2012;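 active = every replicate reaching a set inhibition limit, whatever the replicate mean, cut at about 25% in these data; inconclusive = mean inhibition reaches that limit but some replicates miss it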;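 also: 0% = plate neutral control median and 100% = total signal loss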
Target sequence (P42568 whole entry, looked up): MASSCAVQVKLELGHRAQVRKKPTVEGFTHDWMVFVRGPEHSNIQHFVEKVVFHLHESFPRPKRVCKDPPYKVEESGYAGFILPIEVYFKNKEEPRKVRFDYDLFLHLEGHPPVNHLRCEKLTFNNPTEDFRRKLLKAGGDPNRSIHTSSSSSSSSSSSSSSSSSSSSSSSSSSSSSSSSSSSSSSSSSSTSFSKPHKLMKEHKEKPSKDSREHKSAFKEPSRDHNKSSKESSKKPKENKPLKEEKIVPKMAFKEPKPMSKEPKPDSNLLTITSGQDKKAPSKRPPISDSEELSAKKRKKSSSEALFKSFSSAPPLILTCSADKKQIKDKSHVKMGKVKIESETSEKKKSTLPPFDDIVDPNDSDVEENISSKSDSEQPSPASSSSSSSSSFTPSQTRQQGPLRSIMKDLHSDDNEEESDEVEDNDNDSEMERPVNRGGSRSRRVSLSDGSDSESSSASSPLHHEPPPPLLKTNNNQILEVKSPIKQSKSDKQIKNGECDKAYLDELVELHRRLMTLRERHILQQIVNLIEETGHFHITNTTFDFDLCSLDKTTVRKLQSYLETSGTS
CaV13 ICDI inh: Disruptors of the CACNA1D IQ motif to Ca2+-dependent inactivation inhibitor domain association, primary screening, Förster resonance energy transfer in intact living …; HEK cells, CFP/YFP FRET ICDI-IQ, plate reader, 10 min; percent FRET-ratio fall versus neutral wells; inhibition, % at 12.3 µM; AID 743397; actives 0.098% (n = 340,000);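 active = mean replicate inhibition of at least 30% and at least 1% of replicates passing that level; inconclusive = only one of the two criteria is met; inactive = neither criterion is met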;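 also: 0% = median of the neutral control wells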
DENV2 CPE rescue: inhibitors of DENV2 cytopathic effect, primary screen, cell-based, plate reader, single concentration; DENV2-infected cells, cytopathic effect rescue; CPE inhibition, % at 9.99 µM; actives 1.7% (n = 350,000); in the data active = CPE inhibition above about 20%, passing the limit was not always enough; inconclusive = no clear call, values can overlap the other calls; tested in BHK-21 cells;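 also: 0% = median of neutral control wells and 100% = median of positive control wells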
SIRT5 inh: SIRT5 desuccinylase inhibitors, primary screen, biochemical, fluorescence imaging, single point, set 5; NAD-dependent protein deacylase sirtuin-5, mitochondrial (Homo sapiens), Q9NXA8; Purified SirT5, succinyl-peptide AMC, trypsin-coupled fluorescence; inhibition, % at 15 µM; actives 1.1% (n = 330,000); AID 652115, 2013; in the data active = inhibition above about 15%; inconclusive = no clear call, values can overlap the other calls
S100A4 inh HTS: inhibitors of S100A4-myosin IIA peptide binding, primary screen, biochemical, fluorescence polarization, TAMRA-MyoIIA peptide | actives 0.14% (n = 360,000) | AID 652163, 2013 | inhibition, % at 10.7 µM;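 active = mean inhibition of at least 70% across replicates, with every replicate also reaching that level; inconclusive = mean inhibition reaches 70% but some replicates fall short; inactive = mean inhibition below 70%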
Target sequence (P26447 whole entry, looked up): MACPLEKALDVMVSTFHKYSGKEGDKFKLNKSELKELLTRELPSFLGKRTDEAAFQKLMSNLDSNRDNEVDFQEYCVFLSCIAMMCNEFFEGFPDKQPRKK
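assay system = human S100A4 monomer with TAMRA-labelled myosin IIA peptide | also added = labelled myosin peptide probe, 5 nM | incubation = 5 min between mix addition and reading | control set = DMSO and TFP controls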
* hit, by the source's call; ! = a repeat was not active.

Results for COc1cccc(S(=O)(=O)N(C)C[C@@H]2Oc3cc(C4=CCCCC4)ccc3S(=O)(=O)N([C@H](C)CO)C[C@@H]2C)c1 ?
AF4-AF9 inh: 1; DENV2 CPE rescue: 2; SIRT5 inh: 26*; S100A4 inh HTS: 3

Results for O=C(C[C@@H]1CC[C@@H]2[C@H](COC[C@H](O)CN2C(=O)Nc2ccc(Cl)c(Cl)c2)O1)NCc1ccc(Cl)c(Cl)c1 ?
AF4-AF9 inh: 3; DENV2 CPE rescue: 44*; SIRT5 inh: 5; S100A4 inh HTS: -13

How did CC1CN(CCOc2ccccc2-c2ccccc2)CC(C)O1 (configuration not stated) do in these assays?
AF4-AF9 inh: -3; CaV13 ICDI inh: -3; DENV2 CPE rescue: -1; SIRT5 inh: 31*; S100A4 inh HTS: 0

Results for COc1ccc(NC(=O)C2CCCN2S(=O)(=O)c2ccc3c(c2)CCC(=O)N3)c(OC)c1 (configuration not stated) ?
AF4-AF9 inh: 5; CaV13 ICDI inh: 2; DENV2 CPE rescue: 37*; S100A4 inh HTS: -4

How did CNC(=O)C[C@H]1CC[C@H]2[C@@H](COC[C@@H](O)CN2Cc2ccncc2)O1 do in these assays?
AF4-AF9 inh: -2; DENV2 CPE rescue: -11; SIRT5 inh: -4; S100A4 inh HTS: -22

What do the screens show for `CCc1ccccc1S(=O)(=O)Cc1ccc(C(=O)N2CCN(c3ccccc3OC)CC2)o1`?
AF4-AF9 inh: -2; CaV13 ICDI inh: 55*; DENV2 CPE rescue: 14; S100A4 inh HTS: -3

What do the screens show for `Cn1c(/C=N/Nc2nc3ccccc3[nH]2)nc2ccccc21`?
AF4-AF9 inh: 14; CaV13 ICDI inh: -52; DENV2 CPE rescue: -1; SIRT5 inh: 3; S100A4 inh HTS: 2

What do the screens show for `O=C(NCCNC(=O)Oc1cccc2ccccc12)Oc1cccc2ccccc12`?
AF4-AF9 inh: 1; CaV13 ICDI inh: -5; DENV2 CPE rescue: 11; SIRT5 inh: 26*; S100A4 inh HTS: -1

Results for O=C(C[C@@H]1CC[C@@H]2[C@H](COC[C@H](O)CN2Cc2cccc(F)c2)O1)NCCc1ccncc1 ?
AF4-AF9 inh: -1; DENV2 CPE rescue: -2; SIRT5 inh: 0; S100A4 inh HTS: 14

How did C/C=C/c1cnc2c(c1)C(=O)N([C@@H](C)CO)C[C@H](C)[C@H](CN(C)C(=O)Nc1ccc(F)cc1)O2 do in these assays?
AF4-AF9 inh: -1; DENV2 CPE rescue: -4; SIRT5 inh: 0; S100A4 inh HTS: 7

What do the screens show for `O=C(Cc1ccccn1)c1ccccc1`?
AF4-AF9 inh: -1; CaV13 ICDI inh: -5; DENV2 CPE rescue: 50*; S100A4 inh HTS: -3

How did CC(=O)NCCNc1nc(NCc2cccs2)nc2ccsc12 do in these assays?
AF4-AF9 inh: -3; CaV13 ICDI inh: -4; DENV2 CPE rescue: 71*; SIRT5 inh: -2; S100A4 inh HTS: 23

Results for C[C@@H]1CN([C@H](C)CO)C(=O)c2cc(NC(=O)CCN3CCOCC3)ccc2O[C@H]1CN(C)Cc1ccc2c(c1)OCO2 ?
AF4-AF9 inh: -4; DENV2 CPE rescue: 13; SIRT5 inh: -4; S100A4 inh HTS: 14

What do the screens show for `CO[C@H]1CN(C)C(=O)c2ccc(NC(=O)Nc3ccc(Cl)c(Cl)c3)cc2OC[C@H](C)NC[C@@H]1C`?
AF4-AF9 inh: 11; DENV2 CPE rescue: 4; SIRT5 inh: 11; S100A4 inh HTS: -3

What do the screens show for `O=S(=O)(c1ccccc1)N1CC2(C1)[C@@H](c1ccccc1)[C@@H](CO)N2CC1CCCC1`?
AF4-AF9 inh: -1; DENV2 CPE rescue: 27*; SIRT5 inh: 13; S100A4 inh HTS: -5

How did O=C(c1cccnc1)N1C[C@@H]2[C@H](c3ccccc31)[C@@H](CO)N2C(=O)Nc1cccc(F)c1 do in these assays?
AF4-AF9 inh: -1; DENV2 CPE rescue: -1; SIRT5 inh: 0; S100A4 inh HTS: 9

How did CO[C@@H]1CN(C)C(=O)c2ccc(NC(C)=O)cc2OC[C@@H](C)N(C(=O)C2CCOCC2)C[C@H]1C do in these assays?
AF4-AF9 inh: -2; DENV2 CPE rescue: 3; SIRT5 inh: -9; S100A4 inh HTS: -8

What do the screens show for `Cc1ccc(S(=O)(=O)Nc2ccc3c(c2)C(=O)N([C@H](C)CO)C[C@@H](C)[C@H](CN(C)Cc2ccc(C(F)(F)F)cc2)OCCCC[C@@H](C)O3)cc1`?
AF4-AF9 inh: 2; DENV2 CPE rescue: -28; SIRT5 inh: 10; S100A4 inh HTS: 58

What do the screens show for `C[C@H]1CN([C@@H](C)CO)C(=O)c2cc(NC(=O)Cn3cnnn3)ccc2O[C@H]1CN(C)Cc1ccc(C(=O)Nc2ccccc2N)cc1`?
AF4-AF9 inh: 3; DENV2 CPE rescue: 43*; S100A4 inh HTS: 1

What do the screens show for `COc1ccccc1Oc1nc2c(c(=O)n(Cc3ccccc3F)c(=O)n2C)n1C`?
CaV13 ICDI inh: -6

How did CCCN1CCN(CCCNC(=O)C(CC)n2nc(C)c3sc4ccccc4c3c2=O)CC1 (configuration not stated) do in these assays?
AF4-AF9 inh: 4; CaV13 ICDI inh: -7; DENV2 CPE rescue: -1; SIRT5 inh: 1; S100A4 inh HTS: 113*

Results for C[C@@H]1CCCCO[C@H](CN(C)Cc2ccc(Cl)c(Cl)c2)[C@@H](C)CN([C@@H](C)CO)C(=O)c2cc(NS(=O)(=O)c3ccc(F)cc3)ccc2O1 ?
AF4-AF9 inh: 1; DENV2 CPE rescue: 31*; S100A4 inh HTS: 1

What do the screens show for `COc1ccc2ccccc2c1CNC(C)c1ccccc1` (configuration not stated)?
AF4-AF9 inh: 0; CaV13 ICDI inh: -6; DENV2 CPE rescue: 36*; SIRT5 inh: 1; S100A4 inh HTS: -2

How did COc1ccc(NC(=O)Nc2ccc3c(c2)C(=O)N([C@@H](C)CO)C[C@@H](C)[C@H](CN(C)S(C)(=O)=O)OCCCC[C@@H](C)O3)cc1 do in these assays?
AF4-AF9 inh: -1; DENV2 CPE rescue: -6; SIRT5 inh: -2; S100A4 inh HTS: 10

How did COc1ccc(Nc2c([N+](=O)[O-])ccc3c2=NC2(CCCCC2)N=3)cc1 do in these assays?
AF4-AF9 inh: 34*; CaV13 ICDI inh: 7; DENV2 CPE rescue: 2; SIRT5 inh: -1; S100A4 inh HTS: -5

What do the screens show for `COc1ccc(S(=O)(=O)Nc2ccc3c(c2)C(=O)N([C@H](C)CO)C[C@@H](C)[C@H](CN(C)Cc2ccc(C(F)(F)F)cc2)OCCCC[C@@H](C)O3)cc1`?
AF4-AF9 inh: 4; SIRT5 inh: 2; S100A4 inh HTS: 9

What do the screens show for `CC(=O)N1CCN=C1SCc1ccccc1`?
AF4-AF9 inh: -3; CaV13 ICDI inh: -2; DENV2 CPE rescue: -10; S100A4 inh HTS: 0
